Measured values reported in ChEMBL document CHEMBL5678806, “NMS-P937, an orally available, specific small-molecule polo-like kinase 1 inhibitor with antitumor activity in solid and hematologic malignancies” (Mol Cancer Ther, 2012).
Calls of active or inactive are those of the source. The calls are words filed in the database; no cut-off is given here.

What was measured:
Casein kinase 2 = Casein kinase 2 (Homo sapiens, UniProt P67870+P68400+P19784+Q8NEV1); experiment: Inhibition of CK2 (unknown origin) in presence of [gamma-33P]ATP; format: protein assay
[1] = target: Serine/threonine-protein kinase Chk1 (Homo sapiens, UniProt O14757); experiment: Inhibition of CHK1 (unknown origin) in presence of [gamma-33P]ATP
Serine/threonine-protein kinase Chk1, sequence (O14757 whole entry): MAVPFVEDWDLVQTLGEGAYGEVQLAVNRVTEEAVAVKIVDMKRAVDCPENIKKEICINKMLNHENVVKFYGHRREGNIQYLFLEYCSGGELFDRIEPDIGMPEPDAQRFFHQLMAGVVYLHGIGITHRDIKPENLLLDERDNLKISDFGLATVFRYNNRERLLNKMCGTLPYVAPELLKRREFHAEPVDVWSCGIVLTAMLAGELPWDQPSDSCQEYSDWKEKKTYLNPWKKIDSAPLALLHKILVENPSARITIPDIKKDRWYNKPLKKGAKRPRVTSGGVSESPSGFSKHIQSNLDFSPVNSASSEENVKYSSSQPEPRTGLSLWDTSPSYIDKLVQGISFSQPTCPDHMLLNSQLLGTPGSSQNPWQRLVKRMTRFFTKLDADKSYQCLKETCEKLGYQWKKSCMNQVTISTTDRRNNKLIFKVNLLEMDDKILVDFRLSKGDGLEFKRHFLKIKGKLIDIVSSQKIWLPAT

[2] = target: Fibroblast growth factor receptor 1 (Homo sapiens, UniProt P11362); experiment: Inhibition of FGFR1 (unknown origin) in presence of [gamma-33P]ATP
[3] = target: Tyrosine-protein kinase Lyn (Homo sapiens, UniProt P07948); experiment: Inhibition of LYN (unknown origin) in presence of [gamma-33P]ATP
[4] = target: Mitogen-activated protein kinase 14 (Homo sapiens, UniProt Q16539); experiment: Inhibition of P38alpha (unknown origin) in presence of [gamma-33P]ATP
Mitogen-activated protein kinase 14, sequence (Q16539 whole entry): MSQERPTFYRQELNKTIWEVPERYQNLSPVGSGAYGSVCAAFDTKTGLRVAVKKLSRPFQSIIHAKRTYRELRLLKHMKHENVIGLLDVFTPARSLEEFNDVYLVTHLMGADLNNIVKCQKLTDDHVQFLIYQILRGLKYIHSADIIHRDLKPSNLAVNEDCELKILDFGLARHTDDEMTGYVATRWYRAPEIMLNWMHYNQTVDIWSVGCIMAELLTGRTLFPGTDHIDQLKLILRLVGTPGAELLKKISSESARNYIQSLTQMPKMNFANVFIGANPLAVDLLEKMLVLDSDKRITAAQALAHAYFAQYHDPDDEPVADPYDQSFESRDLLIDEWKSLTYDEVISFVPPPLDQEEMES

[5] = target: Casein kinase I homolog 1 (Saccharomyces cerevisiae S288c) (UniProt P23291); experiment: Inhibition of yeast CK1 assessed as residual activity at 0.1 uM relative to control
Casein kinase I homolog 1 (Saccharomyces cerevisiae S288c), sequence (P23291 whole entry): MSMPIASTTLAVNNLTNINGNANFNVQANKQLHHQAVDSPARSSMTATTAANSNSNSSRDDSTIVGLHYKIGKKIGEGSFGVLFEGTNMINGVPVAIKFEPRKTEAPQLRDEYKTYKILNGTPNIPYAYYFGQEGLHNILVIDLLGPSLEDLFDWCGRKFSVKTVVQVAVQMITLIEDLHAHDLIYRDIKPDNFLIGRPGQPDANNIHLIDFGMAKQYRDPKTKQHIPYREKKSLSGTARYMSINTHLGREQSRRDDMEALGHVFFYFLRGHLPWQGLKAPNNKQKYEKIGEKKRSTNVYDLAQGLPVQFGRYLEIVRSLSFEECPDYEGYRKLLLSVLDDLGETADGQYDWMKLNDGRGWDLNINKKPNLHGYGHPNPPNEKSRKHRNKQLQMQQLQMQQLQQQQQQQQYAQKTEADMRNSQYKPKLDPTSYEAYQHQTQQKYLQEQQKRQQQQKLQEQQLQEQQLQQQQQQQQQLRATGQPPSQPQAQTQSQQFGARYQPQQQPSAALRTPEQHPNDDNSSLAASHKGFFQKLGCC

[6] = target: Testis-specific serine/threonine-protein kinase 1 (Homo sapiens) (UniProt Q9BXA7); experiment: Inhibition of 6His-tagged recombinant human full length TSSK1 expressed in baculovirus infected Sf21 cells assessed as residual activity at 0.1 uM relative to control
Testis-specific serine/threonine-protein kinase 1 (Homo sapiens), sequence (Q9BXA7 whole entry, the tested form may be a part): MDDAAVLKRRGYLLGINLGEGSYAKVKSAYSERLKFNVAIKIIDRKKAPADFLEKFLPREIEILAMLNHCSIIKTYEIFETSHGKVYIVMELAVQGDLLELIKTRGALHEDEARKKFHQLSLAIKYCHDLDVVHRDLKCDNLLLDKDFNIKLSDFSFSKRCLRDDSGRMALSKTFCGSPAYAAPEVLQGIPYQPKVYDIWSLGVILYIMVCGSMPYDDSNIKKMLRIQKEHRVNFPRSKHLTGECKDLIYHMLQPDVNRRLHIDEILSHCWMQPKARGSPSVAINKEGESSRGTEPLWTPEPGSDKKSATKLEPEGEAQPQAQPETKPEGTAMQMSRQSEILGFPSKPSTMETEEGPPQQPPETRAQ

[7] = target: Mitogen-activated protein kinase kinase kinase 5 (Homo sapiens) (UniProt Q99683); experiment: Inhibition of N-Terminal GST and C-terminal His6-tagged recombinant human ASK1 (649 to 946 residues) expressed in E. coli cell assessed as residual activity at 1 uM relative to control
Mitogen-activated protein kinase kinase kinase 5 (Homo sapiens), sequence (Q99683 whole entry, the tested form may be a part): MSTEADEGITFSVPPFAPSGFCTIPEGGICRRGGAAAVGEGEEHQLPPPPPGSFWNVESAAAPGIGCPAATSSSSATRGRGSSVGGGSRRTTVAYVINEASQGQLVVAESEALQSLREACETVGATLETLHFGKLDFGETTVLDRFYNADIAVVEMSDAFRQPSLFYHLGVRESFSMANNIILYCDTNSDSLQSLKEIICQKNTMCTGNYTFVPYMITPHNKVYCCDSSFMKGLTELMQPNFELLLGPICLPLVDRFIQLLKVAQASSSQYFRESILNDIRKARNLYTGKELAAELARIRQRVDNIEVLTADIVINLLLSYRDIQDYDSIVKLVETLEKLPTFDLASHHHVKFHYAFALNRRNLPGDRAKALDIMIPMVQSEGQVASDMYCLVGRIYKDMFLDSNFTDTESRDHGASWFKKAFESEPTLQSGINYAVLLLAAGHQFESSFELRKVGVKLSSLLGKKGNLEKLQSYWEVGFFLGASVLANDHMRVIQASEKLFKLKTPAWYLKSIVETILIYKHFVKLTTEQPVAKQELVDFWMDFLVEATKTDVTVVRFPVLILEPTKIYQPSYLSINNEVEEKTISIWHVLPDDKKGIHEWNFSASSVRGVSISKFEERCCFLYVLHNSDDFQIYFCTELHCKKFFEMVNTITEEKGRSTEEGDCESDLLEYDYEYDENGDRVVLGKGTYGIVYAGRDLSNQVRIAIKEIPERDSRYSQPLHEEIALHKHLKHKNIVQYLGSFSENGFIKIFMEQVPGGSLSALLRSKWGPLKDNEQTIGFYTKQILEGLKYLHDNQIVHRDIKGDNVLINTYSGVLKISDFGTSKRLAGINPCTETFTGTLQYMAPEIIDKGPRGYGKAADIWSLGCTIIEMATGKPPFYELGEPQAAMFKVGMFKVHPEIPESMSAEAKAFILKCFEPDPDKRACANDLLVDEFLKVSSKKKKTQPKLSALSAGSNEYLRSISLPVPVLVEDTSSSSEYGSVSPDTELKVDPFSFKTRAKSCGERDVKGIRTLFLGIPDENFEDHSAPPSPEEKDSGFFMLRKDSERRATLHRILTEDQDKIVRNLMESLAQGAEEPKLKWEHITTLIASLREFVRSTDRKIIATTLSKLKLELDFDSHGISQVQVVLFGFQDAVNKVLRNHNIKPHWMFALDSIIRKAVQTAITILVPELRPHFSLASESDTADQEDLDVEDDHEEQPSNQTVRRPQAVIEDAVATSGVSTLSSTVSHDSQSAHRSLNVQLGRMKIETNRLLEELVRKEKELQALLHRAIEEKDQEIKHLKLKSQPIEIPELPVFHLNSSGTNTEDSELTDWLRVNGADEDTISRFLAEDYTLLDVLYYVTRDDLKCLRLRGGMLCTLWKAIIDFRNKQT

[8] = target: Serine/threonine-protein kinase DCLK2 (Homo sapiens) (UniProt Q8N568); experiment: Inhibition of N-terminal 6His-tagged recombinant human DCAMKL2 (376 to end residues) expressed in baculovirus infected Sf21 cells assessed as residual activity at 1 uM relative to control
[9] = target: Homeodomain-interacting protein kinase 1 (Homo sapiens) (UniProt Q86Z02); experiment: Inhibition of N-terminal 6His-tagged recombinant human HIPK1 (158 to 555 residues) expressed in baculovirus infected Sf21 cells assessed as residual activity at 1 uM relative to control
Homeodomain-interacting protein kinase 1 (Homo sapiens), sequence (Q86Z02 whole entry, looked up, the tested form may be a part): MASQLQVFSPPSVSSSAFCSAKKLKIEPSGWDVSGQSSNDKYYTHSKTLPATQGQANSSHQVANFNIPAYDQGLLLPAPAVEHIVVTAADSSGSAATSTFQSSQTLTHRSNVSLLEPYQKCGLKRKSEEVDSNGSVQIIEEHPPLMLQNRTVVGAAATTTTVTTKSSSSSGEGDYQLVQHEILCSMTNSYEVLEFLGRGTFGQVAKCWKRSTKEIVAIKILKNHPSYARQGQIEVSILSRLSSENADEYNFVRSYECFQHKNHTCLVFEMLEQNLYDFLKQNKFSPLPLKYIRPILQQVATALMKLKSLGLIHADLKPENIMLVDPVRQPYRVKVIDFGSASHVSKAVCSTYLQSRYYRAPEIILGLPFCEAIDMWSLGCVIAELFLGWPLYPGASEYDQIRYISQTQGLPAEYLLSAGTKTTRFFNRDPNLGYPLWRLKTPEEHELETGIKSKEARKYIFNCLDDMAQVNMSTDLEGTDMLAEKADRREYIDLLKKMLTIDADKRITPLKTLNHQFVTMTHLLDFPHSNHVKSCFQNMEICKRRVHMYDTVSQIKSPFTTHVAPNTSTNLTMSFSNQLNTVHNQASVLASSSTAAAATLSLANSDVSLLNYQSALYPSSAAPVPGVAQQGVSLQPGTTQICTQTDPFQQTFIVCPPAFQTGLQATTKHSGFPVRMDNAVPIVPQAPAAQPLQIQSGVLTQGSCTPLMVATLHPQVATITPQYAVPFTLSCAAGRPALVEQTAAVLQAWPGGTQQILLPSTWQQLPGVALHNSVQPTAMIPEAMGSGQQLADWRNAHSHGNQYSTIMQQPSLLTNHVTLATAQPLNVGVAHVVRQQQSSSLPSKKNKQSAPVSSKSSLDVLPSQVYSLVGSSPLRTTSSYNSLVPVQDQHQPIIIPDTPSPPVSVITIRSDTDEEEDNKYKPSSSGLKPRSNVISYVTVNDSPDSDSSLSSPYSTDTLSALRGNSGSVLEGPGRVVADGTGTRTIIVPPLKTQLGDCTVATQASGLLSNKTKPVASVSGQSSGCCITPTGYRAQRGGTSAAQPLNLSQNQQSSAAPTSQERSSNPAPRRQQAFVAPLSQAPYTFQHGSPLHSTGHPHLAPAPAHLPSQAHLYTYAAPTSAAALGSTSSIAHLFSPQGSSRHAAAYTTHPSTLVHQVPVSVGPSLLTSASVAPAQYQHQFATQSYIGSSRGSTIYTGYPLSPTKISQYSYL

[10] = target: Ribosomal protein S6 kinase alpha-3 (Homo sapiens) (UniProt P51812); experiment: Inhibition of N-terminal His6 tagged recombinant human full-length Rsk2 expressed in baculovirus infected Sf21 cells assessed as residual activity at 1 uM relative to control
Ribosomal protein S6 kinase alpha-3 (Homo sapiens), sequence (P51812 whole entry): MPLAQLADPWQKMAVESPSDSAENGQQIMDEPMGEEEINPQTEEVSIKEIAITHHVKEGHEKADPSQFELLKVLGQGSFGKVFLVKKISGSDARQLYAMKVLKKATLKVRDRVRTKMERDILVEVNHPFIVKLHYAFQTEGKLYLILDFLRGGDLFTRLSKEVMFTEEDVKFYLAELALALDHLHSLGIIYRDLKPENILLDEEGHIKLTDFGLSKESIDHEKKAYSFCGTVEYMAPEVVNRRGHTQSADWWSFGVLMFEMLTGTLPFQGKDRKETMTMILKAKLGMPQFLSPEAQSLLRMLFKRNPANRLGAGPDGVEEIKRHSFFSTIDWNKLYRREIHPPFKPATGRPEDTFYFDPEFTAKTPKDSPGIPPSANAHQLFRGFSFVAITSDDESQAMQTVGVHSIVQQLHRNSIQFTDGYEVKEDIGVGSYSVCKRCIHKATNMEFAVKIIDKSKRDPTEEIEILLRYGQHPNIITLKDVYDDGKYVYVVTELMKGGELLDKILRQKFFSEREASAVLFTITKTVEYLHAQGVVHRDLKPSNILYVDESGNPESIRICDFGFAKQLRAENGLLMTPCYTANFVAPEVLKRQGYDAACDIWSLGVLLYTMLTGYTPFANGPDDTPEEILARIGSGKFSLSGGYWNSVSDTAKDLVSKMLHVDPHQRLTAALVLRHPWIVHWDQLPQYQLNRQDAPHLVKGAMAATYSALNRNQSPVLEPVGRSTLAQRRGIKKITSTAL

[11] = target: Tyrosine-protein kinase SYK (Homo sapiens, UniProt P43405); experiment: Inhibition of N-terminal His6-tagged recombinant full-length human Syk expressed in baculovirus infected Sf21 cells assessed as residual activity at 1 uM relative to control
[12] = Antiproliferative activity against human GBM-0627-GFD cells assessed as inhibition of cell growth incubated for 72 hrs by cell-titer glo assay; format: functional, cell-based
In short: (§1)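 Cells seeded 10,000–30,000/cm² (adherent) or 100,000/mL (suspension) in medium with 10% fetal calf serum; after 24 h treated in duplicate with serial dilutions for 72 h. Viable cells read by CellTiter-Glo luminescence; IC50 from sigmoidal fit; at least two independent experiments.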

LN-229 = experiment: Antiproliferative activity against human LN-229 cells assessed as inhibition of cell growth incubated for 72 hrs by cell-titer glo assay; format: functional, cell-based; details: LN-229, 72 h
In short: (§2)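 Cells seeded at 10,000–30,000/cm² (adherent) or 100,000/mL (nonadherent) in medium with 10% fetal calf serum; after 24 h, treated in duplicate with serial dilutions for 72 h. Viable cell number read by CellTiter-Glo luminescence; IC50 from sigmoidal fit; at least two independent experiments.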

HCC1806 = experiment: Antiproliferative activity against human HCC1806 cells assessed as inhibition of cell growth incubated for 72 hrs by cell-titer glo assay; format: functional, cell-based; details: HCC1806, 72 h; in short: as §2
HCC1419 = experiment: Antiproliferative activity against human HCC1419 cells assessed as inhibition of cell growth incubated for 72 hrs by cell-titer glo assay; format: functional, cell-based; details: HCC1419, 72 h; in short: as §2
BT-549 = experiment: Antiproliferative activity against human BT-549 cells assessed as inhibition of cell growth incubated for 72 hrs by cell-titer glo assay; format: functional, cell-based; details: BT-549, 72 h; in short: as §1
HeLa = experiment: Antiproliferative activity against human HeLa cells assessed as inhibition of cell growth incubated for 72 hrs by cell-titer glo assay; format: functional, cell-based; in short: as §2
SW-620 = experiment: Antiproliferative activity against human SW620 cells assessed as inhibition of cell growth incubated for 72 hrs by cell-titer glo assay; format: functional, cell-based; details: SW-620, 72 h
HCT-116 = experiment: Antiproliferative activity against human HCT-116 cells assessed as inhibition of cell growth incubated for 72 hrs by cell-titer glo assay; format: functional, cell-based; details: HCT-116, 72 h; in short: as §2
HT-1080 = experiment: Antiproliferative activity against human HT-1080 cells assessed as inhibition of cell growth incubated for 72 hrs by cell-titer glo assay; format: functional, cell-based; details: HT-1080, 72 h; in short: as §2
LCLC-97TM1 = experiment: Antiproliferative activity against human LCLC-97TM1 cells assessed as inhibition of cell growth incubated for 72 hrs by cell-titer glo assay; format: functional, cell-based; details: LCLC-97TM1, 72 h; in short: as §2
NCI-H322M = experiment: Antiproliferative activity against human NCI-H322M cells assessed as inhibition of cell growth incubated for 72 hrs by cell-titer glo assay; format: functional, cell-based
In short: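 Cells from ATCC or ECACC, kept in supplier-recommended medium with 1% penicillin-streptomycin at 37°C, 5% CO₂. Seeded at 10,000–30,000/cm² (adherent) or 100,000/mL (nonadherent) in medium with 10% fetal calf serum. Dosed after 24 h in duplicate with serial dilutions. Viable cells read by CellTiter-Glo 72 h later. IC50 from sigmoidal fit. At least two independent experiments.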

[13] = Antiproliferative activity against human M-07e cells assessed as inhibition of cell growth incubated for 72 hrs by cell-titer glo assay; format: functional, cell-based; in short: as §2
SKM-1 = experiment: Antiproliferative activity against human SKM-1 cells assessed as inhibition of cell growth incubated for 72 hrs by cell-titer glo assay; format: functional, cell-based; details: SKM-1, 72 h
L-363 = experiment: Antiproliferative activity against human L-363 cells assessed as inhibition of cell growth incubated for 72 hrs by cell-titer glo assay; format: functional, cell-based; details: L-363, 72 h; in short: as §2
[14] = Cmax in Sprague-Dawley rat at 10 mg/kg, iv by LC-MS analysis; format: ADME, organism-based; details: in vivo
[15] = AUC in Beagle dog at 5 mg/kg, po by LC-MS analysis; format: ADME, organism-based, Canis lupus familiaris; details: in vivo
[16] = Oral bioavailability in nu/nu mouse at 10 mg/kg by LC-MS analysis; format: ADME, organism-based; details: in vivo
A2780 [17] = experiment: Induction of mitosis in human A2780 cells xenografted in nu/nu mouse assessed as increased NPM phosphorylation on Thr199 at 60 mg/kg, po administered for 2 to 6 hrs by immunohistochemistry analysis; format: functional, organism-based; details: time 2-6 hrs
A2780 [18] = experiment: Induction of mitosis in human A2780 cells xenografted in nu/nu mouse assessed as decreased NPM phosphorylation on Thr199 at 60 mg/kg, po administered for 12 to 24 hrs by immunohistochemistry analysis; format: functional, organism-based; details: time lower […], time upper 24.0 hrs

SMILES: CN1CCN(c2ccc(OC(F)(F)F)c(Nc3ncc4c(n3)-c3c(c(C(N)=O)nn3CCO)CC4)c2)CC1 [ONVANSERTIB]
- IC50 (Casein kinase 2): 826 nM
- IC50 [1]: > 10000 nM
- IC50 [2]: > 10000 nM
- IC50 [3]: > 10000 nM
- IC50 [4]: > 10000 nM
- Activity [5]: 42%
- Activity [6]: 67%
- Activity [7]: 125%
- Activity [8]: 90%
- Activity [9]: 90%
- Activity [10]: 89%
- Activity [11]: 89%
- IC50 [12]: 56 nM
- IC50 (LN-229): 62 nM
- IC50 (HCC1806): 18 nM
- IC50 (HCC1419): 42 nM
- IC50 (BT-549): 49 nM
- IC50 (HeLa): 60 nM
- IC50 (SW-620): 37 nM
- IC50 (HCT-116): 86 nM
- IC50 (HT-1080): 59 nM
- IC50 (LCLC-97TM1): 32 nM
- IC50 (NCI-H322M): 183 nM
- IC50 [13]: 66 nM
- IC50 (SKM-1): 60 nM
- IC50 (L-363): 37 nM
- Cmax [14]: 6.8 µM
- AUC [15]: 8.1 µM·h
- bioavailability [16]: 24%
- Activity (A2780 [17]): Active
- Activity (A2780 [18]): Active
